The species entered for assay [1] is Homo sapiens. The experiment in a line: Inhibition of HDAC in human HeLa-S3 cells lysates assessed as remaining enzyme activity at 6.25 x 10^-8 M pre-incubated for 15 mins before HDAC-Glo I/II substrate addition and measured after 30 mins post substrate addition. The assay is classed as cell-free.
Assay [2] deals with T1, Histone deacetylase 2 (Homo sapiens, UniProt Q92769). The experiment in a line: Inhibition of HDAC2 (unknown origin) assessed as remaining enzyme activity at 0.025 uM by ELISA-based assay. In short, it runs like this:
(§1)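 Isoform screen by ELISA-based HDAC activity assay against HDAC1, HDAC2, HDAC3 and HDAC6. Each analog was tested at one final concentration: 0.025, 0.125, 0.25 or 1.25 µM. Read-out is percent deacetylase activity remaining, given as the mean with standard error of at least two independent trials.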

For assay [3], the species on record is Homo sapiens. The experiment in a line: Inhibition of HDAC in human HeLa-S3 cells lysates assessed as remaining enzyme activity at 5 x 10^-7 M pre-incubated for 15 mins before HDAC-Glo I/II substrate addition and measured after 30 mins post substrate addition. The assay is classed as cell-free.
Assay [4] concerns the target T2, Histone deacetylase 1 (Homo sapiens, UniProt Q13547). The experiment in a line: Inhibition of HDAC1 (unknown origin) assessed as remaining enzyme activity at 0.025 uM by ELISA-based assay. In short, it runs like this:
as §1

Assay [5] is filed under the species Homo sapiens. The experiment in a line: Inhibition of HDAC in human HeLa-S3 cells lysates assessed as remaining enzyme activity at 2.5 x 10^-7 M pre-incubated for 15 mins before HDAC-Glo I/II substrate addition and measured after 30 mins post substrate addition. It counts as cell-free.
The target in assay [6] is T3, Histone deacetylase 3 (Homo sapiens, UniProt O15379). The experiment in a line: Inhibition of HDAC3 (unknown origin) assessed as remaining enzyme activity at 0.025 uM by ELISA-based assay. Summed up: as §1
T3 sequence (O15379 whole entry): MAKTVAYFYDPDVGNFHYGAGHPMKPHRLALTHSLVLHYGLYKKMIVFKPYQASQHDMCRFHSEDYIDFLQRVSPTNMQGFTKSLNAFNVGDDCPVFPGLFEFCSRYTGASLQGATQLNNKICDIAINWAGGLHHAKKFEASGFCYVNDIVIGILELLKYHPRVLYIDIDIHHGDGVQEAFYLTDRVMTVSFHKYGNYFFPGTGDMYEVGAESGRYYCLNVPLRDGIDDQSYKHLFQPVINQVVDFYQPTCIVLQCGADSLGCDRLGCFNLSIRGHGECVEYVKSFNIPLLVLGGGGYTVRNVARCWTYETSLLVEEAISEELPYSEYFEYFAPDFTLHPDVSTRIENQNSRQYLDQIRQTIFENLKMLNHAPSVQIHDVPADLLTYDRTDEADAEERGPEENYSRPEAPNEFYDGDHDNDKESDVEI
(ELISA stands for enzyme-linked immunosorbent assay.)

For assay [7], the target named is T4, Protein deacetylase HDAC6 (Homo sapiens) (UniProt Q9UBN7).
T4 sequence (whole entry): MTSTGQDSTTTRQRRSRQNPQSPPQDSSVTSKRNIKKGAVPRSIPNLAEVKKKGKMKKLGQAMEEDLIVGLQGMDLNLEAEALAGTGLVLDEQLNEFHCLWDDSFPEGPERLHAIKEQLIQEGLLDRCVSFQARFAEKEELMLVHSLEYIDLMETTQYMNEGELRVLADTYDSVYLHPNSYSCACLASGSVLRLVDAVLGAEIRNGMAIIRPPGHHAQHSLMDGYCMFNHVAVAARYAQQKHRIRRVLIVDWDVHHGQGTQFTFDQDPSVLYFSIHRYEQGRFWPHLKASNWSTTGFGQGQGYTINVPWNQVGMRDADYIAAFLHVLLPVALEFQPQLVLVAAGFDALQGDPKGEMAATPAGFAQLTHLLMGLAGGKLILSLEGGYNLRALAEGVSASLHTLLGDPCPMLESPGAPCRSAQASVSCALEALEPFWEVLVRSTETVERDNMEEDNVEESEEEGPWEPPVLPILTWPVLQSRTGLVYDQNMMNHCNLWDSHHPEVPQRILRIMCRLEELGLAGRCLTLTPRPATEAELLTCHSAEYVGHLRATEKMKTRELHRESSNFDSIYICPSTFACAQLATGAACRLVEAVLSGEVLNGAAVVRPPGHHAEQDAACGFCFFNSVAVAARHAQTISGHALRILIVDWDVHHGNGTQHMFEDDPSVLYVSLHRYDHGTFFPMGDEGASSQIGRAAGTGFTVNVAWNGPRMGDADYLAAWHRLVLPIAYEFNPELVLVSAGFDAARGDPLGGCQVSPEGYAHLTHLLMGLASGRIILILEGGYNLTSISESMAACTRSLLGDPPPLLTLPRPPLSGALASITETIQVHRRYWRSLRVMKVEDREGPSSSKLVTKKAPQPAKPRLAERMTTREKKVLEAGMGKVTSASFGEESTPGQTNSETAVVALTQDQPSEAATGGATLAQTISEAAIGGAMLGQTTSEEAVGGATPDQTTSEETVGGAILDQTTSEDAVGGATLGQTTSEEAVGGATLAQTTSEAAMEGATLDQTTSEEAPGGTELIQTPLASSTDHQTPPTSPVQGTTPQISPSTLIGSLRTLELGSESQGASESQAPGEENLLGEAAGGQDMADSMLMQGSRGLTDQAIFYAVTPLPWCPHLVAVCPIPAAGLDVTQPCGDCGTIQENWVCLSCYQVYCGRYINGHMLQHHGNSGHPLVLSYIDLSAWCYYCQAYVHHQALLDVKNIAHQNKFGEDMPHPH
The experiment in a line: Inhibition of HDAC6 (unknown origin) assessed as remaining enzyme activity at 0.025 uM by ELISA-based assay. Summed up:
as §1

Assay [8] is filed under the species Homo sapiens. The experiment in a line: Inhibition of HDAC in human HeLa-S3 cells lysates assessed as remaining enzyme activity at 1.25 x 10^-7 M pre-incubated for 15 mins before HDAC-Glo I/II substrate addition and measured after 30 mins post substrate addition. It counts as cell-free.
Assay [9] is filed under the species Homo sapiens. The experiment in a line: Inhibition of HDAC in human HeLa-S3 cells lysates assessed as remaining enzyme activity at 3.13 x 10^-8 M pre-incubated for 15 mins before HDAC-Glo I/II substrate addition and measured after 30 mins post substrate addition. It counts as cell-free.
Assay [10] is filed under the species Homo sapiens. The experiment in a line: Inhibition of HDAC in human HeLa-S3 cells lysates assessed as remaining enzyme activity at 1 x 10^-6 M pre-incubated for 15 mins before HDAC-Glo I/II substrate addition and measured after 30 mins post substrate addition. It counts as cell-free.
Assay [11] concerns the target T1, Histone deacetylase 2. The experiment in a line: Inhibition of HDAC2 (unknown origin) assessed as remaining enzyme activity at 0.125 uM by ELISA-based assay. Summed up: as §1
Assay [12] has as its target T2, Histone deacetylase 1. The experiment in a line: Inhibition of HDAC1 (unknown origin) assessed as remaining enzyme activity at 0.125 uM by ELISA-based assay. In short, it runs like this:
as §1

For assay [13], the species on record is Homo sapiens. The experiment in a line: Inhibition of HDAC in human HeLa-S3 cells lysates assessed as remaining enzyme activity at 2 x 10^-6 M pre-incubated for 15 mins before HDAC-Glo I/II substrate addition and measured after 30 mins post substrate addition. The assay is classed as cell-free.
Assay [14] is filed under the species Homo sapiens. The experiment in a line: Inhibition of HDAC in human HeLa-S3 cells lysates assessed as remaining enzyme activity at 8 x 10^-6 M pre-incubated for 15 mins before HDAC-Glo I/II substrate addition and measured after 30 mins post substrate addition. The assay is classed as cell-free.
Assay [15] is filed under the species Homo sapiens. The experiment in a line: Inhibition of HDAC in human HeLa-S3 cells lysates assessed as remaining enzyme activity at 4 x 10^-6 M pre-incubated for 15 mins before HDAC-Glo I/II substrate addition and measured after 30 mins post substrate addition. It counts as cell-free.
The target of assay [16] is T3, Histone deacetylase 3. The experiment in a line: Inhibition of HDAC3 (unknown origin) assessed as remaining enzyme activity at 0.125 uM by ELISA-based assay. In short, it runs like this: as §1
Assay [17] is described as follows: Inhibition of HDAC in human HeLa-S3 cells lysates pre-incubated for 15 mins before HDAC-Glo I/II substrate addition and measured after 30 mins post substrate addition. It counts as cell-based.
Assay [18] addresses T4, Protein deacetylase HDAC6 (Homo sapiens). The experiment in a line: Inhibition of HDAC6 (unknown origin) assessed as remaining enzyme activity at 0.125 uM by ELISA-based assay. In short, it runs like this: as §1

The source of these data is ChEMBL document CHEMBL4052702 (Bioorg Med Chem Lett, 2017).

T2 sequence (Q13547 whole entry): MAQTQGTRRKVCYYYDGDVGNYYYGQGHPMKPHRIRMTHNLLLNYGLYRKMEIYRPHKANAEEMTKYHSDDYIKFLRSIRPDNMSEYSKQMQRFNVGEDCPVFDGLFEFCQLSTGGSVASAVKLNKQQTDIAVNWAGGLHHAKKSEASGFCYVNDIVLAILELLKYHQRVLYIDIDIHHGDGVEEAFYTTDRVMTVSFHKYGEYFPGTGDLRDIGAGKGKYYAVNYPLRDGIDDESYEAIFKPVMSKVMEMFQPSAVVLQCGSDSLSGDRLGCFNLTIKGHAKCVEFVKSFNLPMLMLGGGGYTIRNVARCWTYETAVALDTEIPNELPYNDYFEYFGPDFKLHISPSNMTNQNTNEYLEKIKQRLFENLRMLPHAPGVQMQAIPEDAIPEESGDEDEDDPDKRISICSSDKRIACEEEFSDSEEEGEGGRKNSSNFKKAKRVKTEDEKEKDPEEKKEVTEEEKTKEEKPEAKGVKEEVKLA
T1 sequence (Q92769 whole entry, canonical isoform): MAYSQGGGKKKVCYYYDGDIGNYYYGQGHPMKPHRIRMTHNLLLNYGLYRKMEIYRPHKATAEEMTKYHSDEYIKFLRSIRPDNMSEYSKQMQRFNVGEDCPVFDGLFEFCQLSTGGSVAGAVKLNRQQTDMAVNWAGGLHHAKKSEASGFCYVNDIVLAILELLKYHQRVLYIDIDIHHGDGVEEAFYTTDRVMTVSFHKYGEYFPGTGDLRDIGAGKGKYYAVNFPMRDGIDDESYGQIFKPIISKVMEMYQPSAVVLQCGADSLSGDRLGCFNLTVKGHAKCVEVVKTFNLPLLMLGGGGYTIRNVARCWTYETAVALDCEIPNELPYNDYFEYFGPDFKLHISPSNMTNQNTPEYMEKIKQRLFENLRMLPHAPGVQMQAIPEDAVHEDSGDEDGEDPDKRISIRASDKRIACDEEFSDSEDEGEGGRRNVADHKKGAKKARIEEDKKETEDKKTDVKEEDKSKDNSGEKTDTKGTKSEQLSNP

As to `CC(CCCC(=O)NO)CCC(=O)Nc1ccccc1` (centres undefined), the Activity in the assay filed under Homo sapiens [1] came to 68%; at Histone deacetylase 2 [2], 81%; in the assay filed under Homo sapiens [3], 14%; at Histone deacetylase 1 [4] it was 67%; in the assay filed under Homo sapiens [5] it was 15%; on Histone deacetylase 3 [6] it was 80%. Moreover, the Activity in assay [7] came out at 63%; in the assay listed under Homo sapiens [8], 44%; in the assay listed under Homo sapiens [9] it was 85%.
Take `O=C(CCCC(CCC(=O)Nc1ccccc1)c1ccccc1)NO` (centres undefined): the Activity is 74% in the assay filed under Homo sapiens [10]; 85% on Histone deacetylase 2 [11]; 83% at Histone deacetylase 1 [12]; 53% in the assay listed under Homo sapiens [13]; 94% in the assay listed under Homo sapiens [3]; 15% in the assay filed under Homo sapiens [14]. Moreover, the Activity in the assay filed under Homo sapiens [15] came to 31%; on Histone deacetylase 3 [16] it was 86%; in assay [18], 63%. For the same molecule, the IC50 (usually the midpoint of a concentration-inhibition curve) in assay [17] is 2.2 µM.
